Results published in ChEMBL document CHEMBL1135975, “Design, synthesis, and evaluation of new noncross-linking pyrrolobenzodiazepine dimers with efficient DNA binding ability and potent antitumor activity” (2002).
Several values for one entry are separate records, joined by “and”; a condition that tells them apart may be missing. Equal entries are not always repeated.

How the values were obtained:
[1] = species: Bos taurus; assay: Thermal denaturation measured for calf thymus DNA after incubation at 37 degree at 0h.
Method in brief: (§1)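 Calf thymus DNA (100 µM in phosphate) with ligand at 20 µM final, a 1:5 ligand/DNA molar ratio, added from concentrated MeOH solution. Buffer was 10 mM sodium phosphate with 1 mM EDTA, pH 7.00. Samples were incubated at 37 °C for 0 or 18 h, then heated at 1 °C/min over 40-90 °C with A260 monitored. Tm was taken from the d(A260)/dT maxima, and ∆Tm given relative to DNA alone.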

[2] = species: Bos taurus; assay: Thermal denaturation measured for calf thymus DNA after incubation at 37 degree at 18 h.; method in brief: as §1
[3] = system: Melanoma cell; assay: Drug concentration causing 50% lethality against human cancer line melanoma; format: functional; settings: read-out: Log LC50 (the source's name) (converted)
Method in brief: (§2)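 Sixty-line human tumour panel screen: at least five concentrations at 10-fold dilutions, 48 h continuous exposure, growth read by sulforhodamine B protein stain. LC50 is the molar concentration giving 50% cell death (-50% growth) relative to control, as log LC50. Each cancer-type value is the average of 6-8 different cell lines.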

[4] = system: Prostatic carcinoma cell; assay: Drug concentration causing 50% lethality against prostate human cancer line; format: functional; settings: read-out: Log LC50 (the source's name) (converted); method in brief: as §2
[5] = system: Ovarian carcinoma cell; assay: Drug concentration causing 50% lethality against ovarian human cancer line; format: functional; settings: read-out: Log LC50 (the source's name) (converted); method in brief: as §2
[6] = system: Tumor Cell line; assay: In vitro cytotoxicity of drug concentration causing 50% cell death; format: functional, Homo sapiens; settings: read-out: Log LC50 (the source's name) (converted)
Method in brief: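 Compound tested against sixty human tumour lines from nine cancer types, each line at at least five concentrations at 10-fold dilutions, 48 h continuous exposure, sulforhodamine B protein read-out. LC50 is the concentration causing 50% cell death (-50% growth) versus control. The value is the mean graph midpoint of log LC50 over all lines.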

[7] = system: Tumor Cell line; assay: In vitro cytotoxicity of drug concentration causing total cell growth inhibition; format: functional, Homo sapiens; settings: read-out: Log TGI (converted)
Method in brief: (§3)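 Sixty human tumor cell lines covering nine cancer types. Continuous drug exposure for 48 h, with growth or viability read by sulforhodamine B protein assay. Dose-response curves were run at a minimum of five concentrations at 10-fold dilutions. GI50 (50% growth inhibition) and TGI (0% growth) were calculated relative to control and reported as log mean graph midpoints across all cell lines.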

[8] = species: Homo sapiens; assay: Drug concentration causing 50% lethality against human cancer line nonsmall-cell lung; format: functional; settings: read-out: Log LC50 (the source's name) (converted); method in brief: as §2
[9] = system: Renal cancer cell line; assay: Drug concentration causing 50% lethality against renal human cancer line; format: functional; settings: read-out: Log LC50 (the source's name) (converted); method in brief: as §2
[10] = system: Tumor Cell line; assay: In-vitro cytotoxicity of Drug molar concentration causing 50% cell growth inhibition against Human tumor cell lines; format: functional; method in brief: as §3
[11] = system: Panel leukemia (Carcinoma cell lines); assay: Drug concentration causing 50% lethality against human cancer line leukemia; format: functional; settings: read-out: Log LC50 (the source's name) (converted); method in brief: as §2
[12] = system: CNS carcinoma cell; assay: Drug concentration causing 50% lethality against human cancer line of CNS; format: functional; method in brief: as §2
[13] = system: Breast carcinoma cell; assay: Drug concentration causing 50% lethality against breast human cancer line; format: functional; method in brief: as §2
[14] = system: Colon carcinoma cell; assay: Drug concentration causing 50% lethality against human cancer line of colon; format: functional; method in brief: as §2
[15] = Homo sapiens, Ovarian carcinoma cell
[16] = Homo sapiens, Renal cancer cell line

SMILES	ΔTm [1] [°C]	ΔTm [2] [°C]	CC50 [4] [µM]	CC50 [5, 15] [µM]	CC50 ([6]; Homo sapiens, Tumor Cell line) [µM]	TGI ([7]; Homo sapiens, Tumor Cell line) [µM]	CC50 ([8]; Homo sapiens) [µM]	CC50 [9, 16] [µM]	GI50 ([10]; Homo sapiens, Tumor Cell line) [µM]	CC50 [11] [µM]	CC50 ([3]; Homo sapiens, Melanoma cell) [µM]	also measured
COc1cc2c(cc1OCCCCCOc1cc3c(cc1OC)C(=O)N1CCC[C@H]1C(=O)N3)N=C[C@@H]1CCCN1C2=O	14	17	> 100	87.1	44.7	2.24	58.9	51.3	0.115			CC50 [3]: 10 µM and 3.31 µM; CC50 [5]: 60.3 µM; CC50 [6]: 27.5 µM; TGI [7]: 1.12 µM; CC50 [8]: 79.4 µM; CC50 [9]: 44.7 µM; GI50 [10]: 0.12 µM
COc1cc2c(cc1OCCCOc1cc3c(cc1OC)C(=O)N1CCC[C@H]1C(=O)N3)N=C[C@@H]1CCCN1C2=O	6.5	7	> 100	95.5	83.2	42.7	> 100	91.2	13.2	33.1	83.2	
COc1cc2c(cc1O)N=C[C@@H]1CCCN1C2=O	0.3	0.7										
COc1cc2c(cc1OCCCCOc1cc3c(cc1OC)C(=O)N1CCC[C@H]1C(=O)N3)N=C[C@@H]1CCCN1C2=O	5	8.5	67.6	58.9	50.1	20.4	58.9	55	7.24	24.4	41.7	LC50 [12]: 45.7 µM; LC50 [13]: 53.7 µM; LC50 (50% lethal concentration) [14]: 57.5 µM
COc1cc2c(cc1OCCCOc1cc3c(cc1OC)C(=O)N1CCC[C@H]1C=N3)N=C[C@@H]1CCCN1C2=O	10.2											
